Results on 22 molecules are retold here after ChEMBL document CHEMBL1955758, “Synthesis and in vitro antiplasmodial activities of fluoroquinolone analogs” (Eur J Med Chem, 2012).

pIC50: −log10 of the molar value. ≈ marks a conversion by molar mass, not a printed value.

Broadly, the IC50 is the concentration that inhibits the measured activity by half. Low values mean inhibition by little substance, high ones a need for much substance. The pIC50 is the negative decadic logarithm of the IC50, by convention in mol/L. Low readings indicate a large IC50, high ones a small IC50.

The subject of series [1] is Plasmodium falciparum. Description: Antimalarial activity against chloroquine-sensitive Plasmodium falciparum 3D7. It counts as functional, organism-based. An outline of the steps: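 Chloroquine-sensitive P. falciparum 3D7 grown in vitro with ciprofloxacin as the reference standard; IC50 reported as mass concentration ± SE.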
Series [2] deals with HEK293. Description: Cytotoxicity against human HEK293 cells 1 to 100 uM after 24 to 72 hrs by MTT assay. It counts as cell-based. In short, it runs like this:
(§1)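 HEK-293 monolayers were kept in DMEM at 37 °C under 5% CO2 and seeded at about 4000 cells/well for 24 h. Medium was then replaced with fresh medium holding compound at 1, 10, 20, 30, 50 and 100 concentration units, and cells were incubated 24, 48 and 72 h. Viability was read by MTT and IC50 calculated.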
(Tetrazolium dyes change colour on reduction, which living cells bring about.)

The subject of series [3] is HEK293. Description: Cytotoxicity against human HEK293 cells after 24 to 72 hrs by MTT assay. In kind it is cell-based. In short, it runs like this: as §1

In series [1], `CCOC(=O)c1c[nH]c2cc(Cl)c(F)cc2c1=O` returned a half-inhibitory concentration (IC50) of 5.81 µg/mL (≈ 21.5 µM). On the same count and under the same terms, the same measure for `CCCn1cc(Cn2cc(C(=O)OCC)c(=O)c3cc(F)c(Cl)cc32)nn1`: 5.4 µg/mL (≈ 13.7 µM); for `CCOC(=O)c1cn(Cc2cn(CCO)nn2)c2cc(Cl)c(F)cc2c1=O`: 14.3 µg/mL (≈ 36.3 µM); for `CCOC(=O)c1cn(Cc2cn(CC(=O)OC)nn2)c2cc(Cl)c(F)cc2c1=O`: 5.26 µg/mL (≈ 12.4 µM). Molecule `CCCCn1cc(C(=O)OCC)c(=O)c2cc(F)c(Cl)cc21` had an IC50 in series [1] of 6.96 µg/mL (≈ 21.4 µM).

Consider `CCOC(=O)c1cn(C(C)C)c2cc(Cl)c(F)cc2c1=O`, for which, in series [1], the IC50 stood at 6.97 µg/mL (≈ 22.3 µM). Same read-out and setting: under `C#CCn1cc(C(=O)OCC)c(=O)c2cc(F)c(Cl)cc21` stands 3.46 µg/mL (≈ 11.2 µM).

Consider `O=C(O)c1c[nH]c2cc(Cl)c(F)cc2c1=O`, for which the Activity result in series [2] is recorded as “Non-toxic”. In series [1], this molecule yielded an IC50 of 4.32 µg/mL (≈ 17.9 µM).

Take `CCOC(=O)c1cn(C)c2cc(Cl)c(F)cc2c1=O`: the IC50 in series [1] worked out at 11.8 µg/mL (≈ 41.7 µM).

In series [1], `CCOC(=O)c1cn(CC)c2cc(Cl)c(F)cc2c1=O` returned an IC50 of 15.2 µg/mL (≈ 51.1 µM).

In turn, `CCCn1cc(C(=O)OCC)c(=O)c2cc(F)c(Cl)cc21` had an IC50 in series [1] of 4.86 µg/mL (≈ 15.6 µM).

`CCOC(=O)c1cn(Cc2cn(Cc3ccccc3)nn2)c2cc(Cl)c(F)cc2c1=O` came in with an IC50 in series [1] of 12.2 µg/mL (≈ 27.7 µM). On the same count and under the same terms, under `CCOC(=O)c1cn(Cc2cn(-c3ccc(Cl)cc3)nn2)c2cc(Cl)c(F)cc2c1=O` stands 13 µg/mL (≈ 28.2 µM). In series [1], `CCOC(=O)c1cn(Cc2cn(-c3cccc(Cl)c3)nn2)c2cc(Cl)c(F)cc2c1=O` had an IC50 of 2.73 µg/mL (≈ 5.92 µM). Compared with the last molecule, the IC50 is about 4.8-fold lower.

In series [1], `CCOC(=O)c1cn(CCO)c2cc(Cl)c(F)cc2c1=O` registered an IC50 of 4.26 µg/mL (≈ 13.6 µM).

Turning to `CCOC(=O)c1cn(CC#N)c2cc(Cl)c(F)cc2c1=O`, the midpoint of inhibition in series [1], the IC50, lay at 2.56 µg/mL (≈ 8.29 µM). Consider `CCOC(=O)c1cn(Cc2ccccc2)c2cc(Cl)c(F)cc2c1=O`, for which half-maximal inhibition in series [1] (IC50) was put at 6.83 µg/mL (≈ 19 µM). `CCOC(=O)c1cn(Cc2c[nH]nn2)c2cc(Cl)c(F)cc2c1=O`: in series [2], the Activity entry is “Toxic”. In series [1], the half-maximal inhibitory concentration (IC50) was 1.33 µg/mL (≈ 3.79 µM).

`CCOC(=O)c1cn(Cc2cn(-c3ccc(F)cc3)nn2)c2cc(Cl)c(F)cc2c1=O` showed a pIC50 in series [3] of 4.20. The molecule also came in with an IC50 in series [1] of 4.3 µg/mL (≈ 9.67 µM). Regarding `CCOC(=O)c1cn(Cc2cn(-c3ccc(F)c(Cl)c3)nn2)c2cc(Cl)c(F)cc2c1=O`, the pIC50 in series [3] is 4.38. The molecule further came in with an IC50 in series [1] of 3.4 µg/mL (≈ 7.09 µM).

For the molecule `CCOC(=O)c1cn(Cc2cn(-c3ccnc4cc(Cl)ccc34)nn2)c2cc(Cl)c(F)cc2c1=O`, the Activity result in series [2] is listed as “Non-toxic”. Besides, in series [1], the IC50 amounted to 4.06 µg/mL (≈ 7.92 µM). In turn, `O=C(O)c1cn(C2CC2)c2cc(N3CCNCC3)c(F)cc2c1=O` [CIPROFLOXACIN] had an IC50 in series [1] of 8.82 µg/mL (≈ 26.6 µM).
